The text below walks through data of ChEMBL document CHEMBL1140339, “Spiro and dispiro-1,2,4-trioxolanes as antimalarial peroxides: charting a workable structure-activity relationship using simple prototypes” (J Med Chem, 2005).

SMILES strings stand for the structures. In brackets after ≈: the same amount, converted by molar mass.

In assay [1] the test system is Mus musculus. Nature of the assay: Survival of mice to 30-day postinfection with Plasmodium berghei upon 10 mg/kg upon subcutaneous dose was determined. In kind it is functional. The gist of the method:
(§1)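 P. berghei-infected MORO mice, groups of three, treated 1 day postinfection with a single dose (100 or 10 mg/kg, po or sc) dissolved or suspended in 3% ethanol/7% Tween-80. Activity is percent reduction in parasitemia on day 3 postinfection versus untreated controls. Survival time is compared with an untreated control group. Individual measurements generally differed by less than 10%.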

The subject of assay [2] is Mus musculus. Put plainly: Antimalarial activity (10 mg/kg, peroral) given 1 day post infection of mice (Mus musculus) with Plasmodium berghei is its ability to reduce parasitaemia on day 3 post infection. Format: functional. In a few lines:
as §1

Assay [3] relates to Mus musculus. Nature of the assay: Survival of mice to 30-day postinfection with Plasmodium berghei upon 10 mg/kg peroral dose was determined. In kind it is functional. Particulars: route oral. In a few lines:
as §1

The subject of assay [4] is Plasmodium falciparum. Nature of the assay: In vitro inhibition of chloroquine-sensitive Plasmodium falciparum NF54. Format: functional, organism-based.
Assay [5] concerns Plasmodium falciparum. Nature of the assay: In vitro inhibition of chloroquine-resistant Plasmodium falciparum K1. In kind it is functional, organism-based.
In assay [6] the test system is Mus musculus. Put plainly: Antimalarial activity (10 mg/kg, subcutaneously) given 1 day post infection of mice (Mus musculus) with Plasmodium berghei is its ability to reduce parasitemia on day 3 post infection. Format: functional. In a few lines:
as §1

In general, IC50 refers to the point on the concentration scale where inhibition reaches its midpoint. Lower therefore signals greater potency. On to `CC1(C)CC(C)(C)CC2(C1)OOC1(O2)C2CC3CC(C2)CC1C3` (stereo not given), for which the Survival in the assay on Mus musculus [1] is 97 days; with Mus musculus [3], 7 days. Further, the Reduction in the assay with Mus musculus [2] came out at 88%; with Mus musculus [6], 99.9%. Also, the IC50 in the assay with Plasmodium falciparum [4] was found to be 5 ng/mL (≈ 0.0156 µM); with Plasmodium falciparum [5], 3.1 ng/mL (≈ 0.00967 µM).
Turning to `CC1(C)COC2(CCC3(CC2)OOC2(CC(C)(C)CC(C)(C)C2)O3)OC1`, the Survival in the assay with Mus musculus [1] and in the assay on Mus musculus [3] was 5.7 days throughout. For the same compound, the Reduction with Mus musculus [2] and in the assay on Mus musculus [6] was 0% throughout.
With `c1ccc(CC2(Cc3ccccc3)OOC3(O2)C2CC4CC(C2)CC3C4)cc1` (stereo not given), the Survival worked out at 8 days in the assay with Mus musculus [1] and 6.7 days with Mus musculus [3]. Further, the Reduction in the assay on Mus musculus [2] is on record as 88%; in the assay on Mus musculus [6], 99.7%. In addition, the results for the half-maximal inhibitory concentration (IC50) in the assay on Plasmodium falciparum [4] and with Plasmodium falciparum [5] were 3 ng/mL (≈ 0.00797 µM) and 3.1 ng/mL (≈ 0.00823 µM), respectively.
Consider `CC(C)C1CCC2(CC1)OOC1(O2)C2CC3CC(C2)CC1C3` (stereo not given), for which the Survival in the assay with Mus musculus [1] was found to be 9 days; with Mus musculus [3], 7.3 days. The Reduction in the assay on Mus musculus [2] is reported as 99%; with Mus musculus [6] it was 9.89%. Besides, the IC50 in the assay with Plasmodium falciparum [4] is 2 ng/mL (≈ 0.00653 µM); with Plasmodium falciparum [5], 1.4 ng/mL (≈ 0.00457 µM).
For `Fc1ccc(C2(c3ccc(F)cc3)OOC3(CCC(c4ccccc4)CC3)O2)cc1` (stereo not given), the Survival in the assay with Mus musculus [1] was 5.7 days; with Mus musculus [3], 5.3 days. The Reduction in the assay with Mus musculus [2] and in the assay with Mus musculus [6] was 0% in each case.
Turning to `CC1(C)COC2(CCC3(CC2)OOC2(O3)C3CCCC2CCC3)OC1` (stereo not given), the values for the Survival in the assay with Mus musculus [1] and in the assay with Mus musculus [3] were 5.3 days and 5 days, respectively. Besides, the results for the Reduction with Mus musculus [2] and with Mus musculus [6] were 1% and 6%, respectively. Further, the IC50 in the assay on Plasmodium falciparum [4] is 49 ng/mL (≈ 0.139 µM); with Plasmodium falciparum [5], 41 ng/mL (≈ 0.116 µM).
Take `CCCC1CCC2(CC1)OOC1(O2)C2CC3CC(C2)CC1C3` (stereo not given): the Survival was 16.5 days in the assay with Mus musculus [1] and 8.4 days with Mus musculus [3]. In addition, the half-maximal inhibitory concentration (IC50) was determined as 2.1 ng/mL (≈ 0.00685 µM) in the assay with Plasmodium falciparum [4] and 1.1 ng/mL (≈ 0.00359 µM) in the assay with Plasmodium falciparum [5].
As for `O=S1(=O)CCC2(CC1)OOC1(O2)C2CC3CC(C2)CC1C3` (stereo not given), the Survival stood at 7.3 days in the assay with Mus musculus [1] and 7 days in the assay on Mus musculus [3]. Further, the Reduction stood at 77% in the assay with Mus musculus [2] and 97% in the assay on Mus musculus [6].
In the case of `CC(C)(C)C1CCC2(CC1)OOC1(O2)C2CC3CC(C2)CC1C3` (stereo not given), the Survival in the assay on Mus musculus [1] was determined as 5.3 days; in the assay on Mus musculus [3] it was 5 days. The Reduction with Mus musculus [2] and in the assay with Mus musculus [6] was 0% in each case. The half-maximal inhibitory concentration (IC50) with Plasmodium falciparum [4] came to 84 ng/mL (≈ 0.262 µM); in the assay with Plasmodium falciparum [5], 63 ng/mL (≈ 0.197 µM).
For the compound `OC1CCC2(CC1)OOC1(O2)C2CC3CC(C2)CC1C3` (stereo not given), the Survival was 8.7 days in the assay on Mus musculus [1] and 6.7 days in the assay on Mus musculus [3]. Also, the values for the Reduction in the assay on Mus musculus [2] and in the assay with Mus musculus [6] were 79% and 91%, respectively.
Take `c1ccc(C2(c3ccccc3)CCC3(CC2)OOC2(O3)C3CC4CC(C3)CC2C4)cc1` (stereo not given): the Survival with Mus musculus [1] amounted to 5.7 days; in the assay with Mus musculus [3], 5.3 days. Moreover, the Reduction in the assay with Mus musculus [2] and in the assay on Mus musculus [6] was 0% throughout. Also, the IC50 in the assay on Plasmodium falciparum [4] was found to be 60 ng/mL (≈ 0.144 µM); with Plasmodium falciparum [5], 42 ng/mL (≈ 0.101 µM).
Take `CC1(C)CCC2(CC1)OOC1(O2)C2CC3CC(C2)CC1C3` (stereo not given): the Survival in the assay with Mus musculus [1] stood at 11.7 days; in the assay with Mus musculus [3], 6.7 days. In addition, the Reduction in the assay with Mus musculus [2] was found to be 80%. The IC50 in the assay on Plasmodium falciparum [4] turned out to be 3.5 ng/mL (≈ 0.012 µM); with Plasmodium falciparum [5], 2.3 ng/mL (≈ 0.00787 µM).
With `c1ccc(C2(c3ccccc3)OOC3(O2)C2CC4CC(C2)CC3C4)cc1` (stereo not given), the values for the Survival in the assay with Mus musculus [1] and in the assay on Mus musculus [3] were 7 days and 6 days, respectively. Further, the Reduction was 68% in the assay on Mus musculus [2] and 92% in the assay on Mus musculus [6]. Moreover, the concentration for half-maximal inhibition (IC50) came to 2.6 ng/mL (≈ 0.00746 µM) with Plasmodium falciparum [4] and 2.3 ng/mL (≈ 0.0066 µM) in the assay with Plasmodium falciparum [5].
Compound `CC(C)(C)C1CCC2(CC1)OOC1(CCC(c3ccccc3)CC1)O2` (stereo not given) showed a Survival in the assay with Mus musculus [3] of 0 days. Also, the results for the IC50 in the assay with Plasmodium falciparum [4] and in the assay with Plasmodium falciparum [5] were 62 ng/mL (≈ 0.18 µM) and 77 ng/mL (≈ 0.224 µM), respectively.
